This is an account of results in ChEMBL document CHEMBL1140872, “Discovery of a potent and selective inhibitor for human carbonyl reductase 1 from propionate scanning applied to the macrolide zearalenone” (Bioorg Med Chem, 2009).

Experiment [1] deals with Mitogen-activated protein kinase 11 (Homo sapiens) (UniProt Q15759). Put plainly: Binding affinity to human recombinant MAPK11 expressed in Escherichia coli assessed as thermal shift by differential scanning fluorimetry. The method in brief: (§1)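 Thermal-shift (DSF) binding assay with purified recombinant catalytic domains or proteins carrying an N- or C-terminal His6 tag or GST fusion. Purity was >95% by SDS/PAGE and identity was confirmed by MS. Protein was at 2 µM final in 10 mM HEPES pH 7.5 and 150 mM NaCl. Tm shift is reported, with 2 °C as the threshold for binding.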

In experiment [2] the target is T1, Dual specificity mitogen-activated protein kinase kinase 6 (Homo sapiens) (UniProt P52564).
T1 sequence (whole entry): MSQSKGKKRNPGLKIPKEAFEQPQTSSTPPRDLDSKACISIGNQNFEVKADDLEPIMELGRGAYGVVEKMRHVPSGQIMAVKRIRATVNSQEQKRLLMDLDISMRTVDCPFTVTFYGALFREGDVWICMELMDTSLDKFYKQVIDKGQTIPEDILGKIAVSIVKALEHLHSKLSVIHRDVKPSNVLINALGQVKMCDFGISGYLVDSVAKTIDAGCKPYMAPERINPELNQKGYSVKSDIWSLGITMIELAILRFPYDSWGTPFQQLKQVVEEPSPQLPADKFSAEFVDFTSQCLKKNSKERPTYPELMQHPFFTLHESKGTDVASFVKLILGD
Put plainly: Binding affinity to human recombinant MAP2K6 expressed in Escherichia coli assessed as thermal shift by differential scanning fluorimetry. In a few lines:
as §1
For orientation: Differential scanning fluorimetry follows unfolding on heating by fluorescence.

Experiment [3] deals with Serine/threonine-protein kinase 10 (Homo sapiens) (UniProt O94804). As to the kind of experiment: Binding affinity to human recombinant LOK expressed in Escherichia coli assessed as thermal shift by differential scanning fluorimetry. In a few lines:
as §1

Experiment [4] concerns the target T2, Carbonyl reductase [NADPH] 3 (Homo sapiens) (UniProt O75828).
T2 sequence (whole entry): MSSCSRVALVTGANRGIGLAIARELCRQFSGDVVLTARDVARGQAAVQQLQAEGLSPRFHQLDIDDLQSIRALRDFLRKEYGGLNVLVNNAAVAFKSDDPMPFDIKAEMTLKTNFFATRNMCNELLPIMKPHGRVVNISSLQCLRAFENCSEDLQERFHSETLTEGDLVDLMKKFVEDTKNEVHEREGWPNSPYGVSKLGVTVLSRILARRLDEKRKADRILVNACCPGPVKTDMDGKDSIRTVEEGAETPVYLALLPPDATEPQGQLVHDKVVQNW
As to the kind of experiment: Binding affinity to human recombinant carbonyl reductase 3 expressed in Escherichia coli assessed as thermal shift by differential scanning fluorimetry in presence of NADP+. In a few lines:
as §1

Experiment [5] is filed under the species Homo sapiens. Put plainly: Binding affinity to human recombinant DYRK1 expressed in Escherichia coli assessed as thermal shift by differential scanning fluorimetry. In a few lines:
as §1

Experiment [6] addresses T3, Carbonyl reductase [NADPH] 1 (Homo sapiens) (UniProt P16152).
T3 sequence (whole entry): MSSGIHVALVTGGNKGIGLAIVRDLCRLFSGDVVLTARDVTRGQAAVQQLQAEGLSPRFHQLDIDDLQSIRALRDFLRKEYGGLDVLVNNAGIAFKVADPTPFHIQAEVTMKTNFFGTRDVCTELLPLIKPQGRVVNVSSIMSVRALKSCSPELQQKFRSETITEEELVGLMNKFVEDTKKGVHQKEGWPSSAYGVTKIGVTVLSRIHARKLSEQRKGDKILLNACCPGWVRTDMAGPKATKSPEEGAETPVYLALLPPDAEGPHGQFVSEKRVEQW
As to the kind of experiment: Binding affinity to human recombinant carbonyl reductase 1 expressed in Escherichia coli assessed as thermal shift by differential scanning fluorimetry in absence of cofactor. The method in brief: as §1

Experiment [7] concerns the target T4, Serine/threonine-protein kinase PLK4 (Homo sapiens) (UniProt O00444).
T4 sequence (whole entry): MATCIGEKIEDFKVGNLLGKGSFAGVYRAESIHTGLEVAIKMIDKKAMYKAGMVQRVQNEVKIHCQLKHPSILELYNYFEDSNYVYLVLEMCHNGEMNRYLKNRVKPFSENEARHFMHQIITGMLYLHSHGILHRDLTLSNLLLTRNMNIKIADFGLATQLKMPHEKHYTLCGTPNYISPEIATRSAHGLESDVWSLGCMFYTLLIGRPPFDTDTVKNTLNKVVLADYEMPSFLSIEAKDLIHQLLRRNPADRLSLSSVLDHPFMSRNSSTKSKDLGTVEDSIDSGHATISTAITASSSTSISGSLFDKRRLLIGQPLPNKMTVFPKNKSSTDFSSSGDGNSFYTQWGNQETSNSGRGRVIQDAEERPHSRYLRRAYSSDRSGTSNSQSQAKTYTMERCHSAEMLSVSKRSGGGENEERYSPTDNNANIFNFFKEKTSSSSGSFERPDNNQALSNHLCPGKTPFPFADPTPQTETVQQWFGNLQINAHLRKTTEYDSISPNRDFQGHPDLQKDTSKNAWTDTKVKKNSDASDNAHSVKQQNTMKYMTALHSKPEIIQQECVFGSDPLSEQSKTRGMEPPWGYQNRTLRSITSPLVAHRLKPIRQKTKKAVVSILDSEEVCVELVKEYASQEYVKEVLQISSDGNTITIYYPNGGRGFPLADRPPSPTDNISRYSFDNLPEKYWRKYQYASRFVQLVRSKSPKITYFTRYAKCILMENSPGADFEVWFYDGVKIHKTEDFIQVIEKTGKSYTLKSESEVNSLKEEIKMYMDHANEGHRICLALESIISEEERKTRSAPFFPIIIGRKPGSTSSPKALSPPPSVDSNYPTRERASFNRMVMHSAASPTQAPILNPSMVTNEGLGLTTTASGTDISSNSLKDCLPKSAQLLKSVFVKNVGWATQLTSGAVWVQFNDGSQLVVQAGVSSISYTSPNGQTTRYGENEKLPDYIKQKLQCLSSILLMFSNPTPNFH
Put plainly: Binding affinity to human recombinant PLK4 expressed in Escherichia coli assessed as thermal shift by differential scanning fluorimetry. In a few lines: as §1

Experiment [8] concerns the target Serine/threonine-protein kinase PAK 6 (Homo sapiens) (UniProt Q9NQU5). Put plainly: Binding affinity to human recombinant PAK6 expressed in Escherichia coli assessed as thermal shift by differential scanning fluorimetry. In a few lines:
as §1

The target in experiment [9] is T2, Carbonyl reductase [NADPH] 3 (Homo sapiens). Put plainly: Binding affinity to human recombinant carbonyl reductase 3 expressed in Escherichia coli assessed as thermal shift by differential scanning fluorimetry in absence of cofactor. The method in brief: as §1
Experiment [10] concerns the target T3, Carbonyl reductase [NADPH] 1 (Homo sapiens). As to the kind of experiment: Binding affinity to human recombinant carbonyl reductase 1 expressed in Escherichia coli assessed as thermal shift by differential scanning fluorimetry in presence of NADPH. The method in brief: as §1
For experiment [11], the target named is STE20-like serine/threonine-protein kinase (Homo sapiens) (UniProt Q9H2G2). Put plainly: Binding affinity to human recombinant SLK expressed in Escherichia coli assessed as thermal shift by differential scanning fluorimetry. The method in brief: as §1
In experiment [12] the target is Casein kinase I isoform gamma-1 (Homo sapiens) (UniProt Q9HCP0). Put plainly: Binding affinity to human recombinant CSNK1G1 expressed in Escherichia coli assessed as thermal shift by differential scanning fluorimetry. In a few lines:
as §1

For experiment [13], the target named is Mitogen-activated protein kinase 6 (Homo sapiens) (UniProt Q16659). Put plainly: Binding affinity to human recombinant MAPK6 expressed in Escherichia coli assessed as thermal shift by differential scanning fluorimetry. In a few lines:
as §1

The target of experiment [14] is T3, Carbonyl reductase [NADPH] 1 (Homo sapiens). Put plainly: Binding affinity to human recombinant carbonyl reductase 1 expressed in Escherichia coli assessed as thermal shift by differential scanning fluorimetry in presence of NADP+. In a few lines: as §1

Chain of Serine/threonine-protein kinase 10 (Homo sapiens) (O94804 whole entry, looked up): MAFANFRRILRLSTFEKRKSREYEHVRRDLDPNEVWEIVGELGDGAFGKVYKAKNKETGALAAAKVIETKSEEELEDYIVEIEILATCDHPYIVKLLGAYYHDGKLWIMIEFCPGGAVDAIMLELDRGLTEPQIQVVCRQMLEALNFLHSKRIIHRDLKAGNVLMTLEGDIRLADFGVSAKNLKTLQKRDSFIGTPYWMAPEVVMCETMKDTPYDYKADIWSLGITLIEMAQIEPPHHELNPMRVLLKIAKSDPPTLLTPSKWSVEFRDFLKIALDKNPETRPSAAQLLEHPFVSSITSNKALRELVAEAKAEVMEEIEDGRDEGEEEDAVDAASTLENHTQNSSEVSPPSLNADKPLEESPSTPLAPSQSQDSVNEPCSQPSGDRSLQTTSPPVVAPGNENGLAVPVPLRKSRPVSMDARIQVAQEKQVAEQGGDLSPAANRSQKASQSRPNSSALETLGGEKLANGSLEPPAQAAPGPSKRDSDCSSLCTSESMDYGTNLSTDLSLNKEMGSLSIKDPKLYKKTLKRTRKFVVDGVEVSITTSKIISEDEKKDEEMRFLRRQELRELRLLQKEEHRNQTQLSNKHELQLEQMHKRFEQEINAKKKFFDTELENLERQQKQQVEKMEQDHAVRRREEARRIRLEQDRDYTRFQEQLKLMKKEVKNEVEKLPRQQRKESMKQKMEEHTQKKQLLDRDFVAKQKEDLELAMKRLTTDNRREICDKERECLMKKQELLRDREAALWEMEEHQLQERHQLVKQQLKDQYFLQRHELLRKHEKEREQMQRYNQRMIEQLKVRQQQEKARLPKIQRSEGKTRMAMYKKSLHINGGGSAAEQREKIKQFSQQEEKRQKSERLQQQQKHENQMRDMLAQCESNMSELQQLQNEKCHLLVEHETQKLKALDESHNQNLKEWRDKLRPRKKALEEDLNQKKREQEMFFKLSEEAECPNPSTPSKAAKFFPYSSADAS
Chain of Serine/threonine-protein kinase PAK 6 (Homo sapiens) (Q9NQU5 whole entry, looked up): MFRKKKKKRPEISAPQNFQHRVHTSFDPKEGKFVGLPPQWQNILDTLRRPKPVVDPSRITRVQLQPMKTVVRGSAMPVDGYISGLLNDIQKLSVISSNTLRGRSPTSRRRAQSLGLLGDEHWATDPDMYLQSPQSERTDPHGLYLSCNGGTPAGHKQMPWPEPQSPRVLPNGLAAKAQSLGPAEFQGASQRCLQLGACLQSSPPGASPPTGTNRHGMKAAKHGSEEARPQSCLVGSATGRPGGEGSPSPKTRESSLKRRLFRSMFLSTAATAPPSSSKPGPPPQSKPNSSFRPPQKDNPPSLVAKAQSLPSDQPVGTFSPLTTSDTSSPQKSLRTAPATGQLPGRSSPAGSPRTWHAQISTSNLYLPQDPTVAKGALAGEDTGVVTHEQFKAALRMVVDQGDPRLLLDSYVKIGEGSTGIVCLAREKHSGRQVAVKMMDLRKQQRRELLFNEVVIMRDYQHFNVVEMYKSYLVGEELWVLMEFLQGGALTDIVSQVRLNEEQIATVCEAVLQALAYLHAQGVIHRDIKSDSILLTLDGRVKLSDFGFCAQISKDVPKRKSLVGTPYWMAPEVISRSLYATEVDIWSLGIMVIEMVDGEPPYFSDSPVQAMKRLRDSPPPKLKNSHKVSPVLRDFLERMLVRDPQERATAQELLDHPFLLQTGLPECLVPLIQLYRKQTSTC
Chain of Mitogen-activated protein kinase 11 (Homo sapiens) (Q15759 whole entry, the tested form may be a part): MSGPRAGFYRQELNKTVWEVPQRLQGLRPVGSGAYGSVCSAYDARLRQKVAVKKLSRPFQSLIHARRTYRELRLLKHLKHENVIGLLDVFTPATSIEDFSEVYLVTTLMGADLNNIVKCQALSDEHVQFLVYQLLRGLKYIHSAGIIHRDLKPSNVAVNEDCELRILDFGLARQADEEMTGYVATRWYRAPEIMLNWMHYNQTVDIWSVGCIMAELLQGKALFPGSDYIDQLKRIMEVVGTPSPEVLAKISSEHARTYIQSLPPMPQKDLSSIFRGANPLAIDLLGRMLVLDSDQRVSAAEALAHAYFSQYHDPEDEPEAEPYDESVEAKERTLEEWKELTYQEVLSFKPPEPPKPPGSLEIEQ
Chain of Mitogen-activated protein kinase 6 (Homo sapiens) (Q16659 whole entry): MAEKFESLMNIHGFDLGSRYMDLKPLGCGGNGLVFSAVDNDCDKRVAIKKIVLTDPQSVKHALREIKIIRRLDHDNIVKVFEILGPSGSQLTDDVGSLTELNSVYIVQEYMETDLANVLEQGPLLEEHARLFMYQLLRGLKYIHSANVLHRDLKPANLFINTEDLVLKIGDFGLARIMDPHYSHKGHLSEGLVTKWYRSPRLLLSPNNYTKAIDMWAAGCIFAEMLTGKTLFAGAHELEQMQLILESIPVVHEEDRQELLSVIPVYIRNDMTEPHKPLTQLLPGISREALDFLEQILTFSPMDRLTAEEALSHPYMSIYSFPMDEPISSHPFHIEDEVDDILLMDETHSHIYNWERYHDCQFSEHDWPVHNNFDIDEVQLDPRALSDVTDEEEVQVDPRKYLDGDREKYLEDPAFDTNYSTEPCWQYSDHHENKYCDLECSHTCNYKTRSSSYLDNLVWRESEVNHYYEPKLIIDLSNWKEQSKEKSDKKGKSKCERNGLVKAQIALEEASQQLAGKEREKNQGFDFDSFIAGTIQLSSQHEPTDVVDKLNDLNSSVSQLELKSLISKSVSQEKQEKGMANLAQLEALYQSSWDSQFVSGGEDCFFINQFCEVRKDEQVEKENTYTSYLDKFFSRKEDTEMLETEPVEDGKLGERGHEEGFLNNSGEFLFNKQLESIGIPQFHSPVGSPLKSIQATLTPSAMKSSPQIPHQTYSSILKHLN
Chain of Casein kinase I isoform gamma-1 (Homo sapiens) (Q9HCP0 whole entry, looked up, canonical isoform): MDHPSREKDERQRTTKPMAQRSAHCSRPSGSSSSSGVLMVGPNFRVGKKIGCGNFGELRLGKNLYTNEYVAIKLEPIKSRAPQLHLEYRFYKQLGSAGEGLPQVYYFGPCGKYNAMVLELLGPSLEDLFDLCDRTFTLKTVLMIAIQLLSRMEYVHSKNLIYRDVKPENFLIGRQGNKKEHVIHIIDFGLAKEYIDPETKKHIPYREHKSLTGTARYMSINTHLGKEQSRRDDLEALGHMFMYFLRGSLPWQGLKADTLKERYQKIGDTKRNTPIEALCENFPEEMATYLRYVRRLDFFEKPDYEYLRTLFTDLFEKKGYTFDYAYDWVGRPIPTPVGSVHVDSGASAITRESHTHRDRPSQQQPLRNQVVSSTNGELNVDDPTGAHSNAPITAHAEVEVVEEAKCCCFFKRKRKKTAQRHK
Chain of STE20-like serine/threonine-protein kinase (Homo sapiens) (Q9H2G2 whole entry, looked up, canonical isoform): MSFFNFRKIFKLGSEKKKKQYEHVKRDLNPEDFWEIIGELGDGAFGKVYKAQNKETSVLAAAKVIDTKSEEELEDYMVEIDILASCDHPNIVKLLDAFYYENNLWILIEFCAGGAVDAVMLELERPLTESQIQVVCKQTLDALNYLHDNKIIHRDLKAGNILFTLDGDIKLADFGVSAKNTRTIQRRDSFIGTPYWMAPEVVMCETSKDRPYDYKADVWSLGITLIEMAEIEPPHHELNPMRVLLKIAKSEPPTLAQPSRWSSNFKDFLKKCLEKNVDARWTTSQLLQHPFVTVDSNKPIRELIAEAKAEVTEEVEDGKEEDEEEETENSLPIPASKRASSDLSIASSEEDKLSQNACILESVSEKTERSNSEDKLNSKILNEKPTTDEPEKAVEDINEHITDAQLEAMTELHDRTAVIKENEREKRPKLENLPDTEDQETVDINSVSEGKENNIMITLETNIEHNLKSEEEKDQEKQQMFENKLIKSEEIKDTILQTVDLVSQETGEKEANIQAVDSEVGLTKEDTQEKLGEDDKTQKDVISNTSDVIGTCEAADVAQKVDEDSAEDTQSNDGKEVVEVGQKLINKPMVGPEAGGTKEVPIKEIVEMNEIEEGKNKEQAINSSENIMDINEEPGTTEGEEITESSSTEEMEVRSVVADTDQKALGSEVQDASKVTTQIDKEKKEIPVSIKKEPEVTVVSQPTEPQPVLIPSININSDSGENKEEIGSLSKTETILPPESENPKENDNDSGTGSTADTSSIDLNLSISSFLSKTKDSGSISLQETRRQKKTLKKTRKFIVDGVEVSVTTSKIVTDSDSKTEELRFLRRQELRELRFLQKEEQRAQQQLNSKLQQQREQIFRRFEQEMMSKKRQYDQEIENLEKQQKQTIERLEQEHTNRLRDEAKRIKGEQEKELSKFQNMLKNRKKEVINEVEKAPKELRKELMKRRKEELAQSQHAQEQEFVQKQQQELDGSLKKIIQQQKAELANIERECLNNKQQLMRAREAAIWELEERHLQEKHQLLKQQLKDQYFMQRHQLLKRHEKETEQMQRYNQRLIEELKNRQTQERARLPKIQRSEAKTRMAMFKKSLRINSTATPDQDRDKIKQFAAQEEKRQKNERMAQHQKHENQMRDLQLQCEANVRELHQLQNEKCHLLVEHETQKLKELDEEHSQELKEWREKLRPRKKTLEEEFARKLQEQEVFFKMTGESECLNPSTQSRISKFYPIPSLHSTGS

As usually defined, the Tm is the temperature at the midpoint of the melting transition. On to `COc1cc2c(c(OC)c1)C(=O)O[C@@H](C)CCC[C@@H](O)[C@@H](C)CC/C=C/2`, for which the melting temperature (Tm) in experiment [1], in experiment [2], in experiment [3], in [4], in experiment [5] and in experiment [6] was less than 2 °C in each case. Further, the Tm in [7], in experiment [8], in experiment [9], in [10], in experiment [11] and in experiment [12] was less than 2 °C throughout. Besides, the Tm in [13] and in experiment [14] was less than 2 °C throughout.

In the case of `C[C@@H]1C[C@H]2O[C@@H]2/C=C\C=C\C(=O)Cc2c(Cl)c(O)cc(O)c2C(=O)O1` [RADICICOL], the Tm in experiment [1], in experiment [2], in [3], in experiment [4], in [5] and in experiment [6] was less than 2 °C each time. In addition, the Tm in [7], in experiment [8], in [9], in [10], in experiment [11] and in [12] was less than 2 °C each time. The Tm in [13] is less than 2 °C; in experiment [14], 4.6 °C.

Take `COc1cc(O)c2c(c1)/C=C/CC[C@H](C)C(=O)CCC[C@H](C)OC2=O`: the midpoint of thermal melting (Tm) in experiment [1], in [2], in experiment [3], in experiment [4], in [5] and in [6] was less than 2 °C each time. For the same compound, the Tm is less than 2 °C in [7]; less than 2 °C in [8]; less than 2 °C in [9]; less than 2 °C in experiment [10]; 2.5 °C in experiment [11]; less than 2 °C in experiment [12]. For the same compound, the melting temperature (Tm) in experiment [13] and in [14] was less than 2 °C throughout.

On to `COc1cc2c(c(OC)c1)C(=O)O[C@@H](C)CCCC(=O)[C@@H](C)CC/C=C/2`, for which the Tm in experiment [1], in [2], in experiment [3], in experiment [4], in experiment [5] and in [6] was less than 2 °C throughout. Further, the Tm in experiment [7], in experiment [8], in experiment [9], in [10], in experiment [11] and in experiment [12] was less than 2 °C each time. Further, the midpoint of thermal melting (Tm) in experiment [13] and in experiment [14] was less than 2 °C throughout.

Turning to `C[C@H]1CCCC(=O)CCC/C=C/c2cc(O)cc(O)c2C(=O)O1`, the melting temperature (Tm) was less than 2 °C in [1]; less than 2 °C in experiment [2]; 4.6 °C in [3]; less than 2 °C in [4]; less than 2 °C in [5]; less than 2 °C in experiment [6]. The Tm was less than 2 °C in [7]; less than 2 °C in experiment [8]; less than 2 °C in [9]; less than 2 °C in experiment [10]; 4.4 °C in experiment [11]; less than 2 °C in experiment [12]. Moreover, the Tm was less than 2 °C in experiment [13] and 3.6 °C in [14].

As for `COC1=C2C[C@@H](C)C[C@H](OC)[C@H](O)[C@@H](C)/C=C(\C)[C@H](OC(N)=O)[C@@H](OC)/C=C\C=C(/C)C(=O)NC(=CC1=O)C2=O`, the Tm in [1], in [2], in experiment [3], in experiment [4], in experiment [5] and in [6] was less than 2 °C throughout. Also, the Tm in [7], in experiment [8], in experiment [9], in [10], in [11] and in [12] was less than 2 °C in each case. Moreover, the Tm in experiment [13] and in experiment [14] was less than 2 °C each time.

In the case of `C[C@H]1CCCC(=O)[C@@H](C)CC/C=C/c2cc(O)cc(O)c2C(=O)O1`, the Tm in experiment [1], in experiment [2], in experiment [3], in [4], in experiment [5] and in [6] was less than 2 °C each time. Also, the melting temperature (Tm) is less than 2 °C in experiment [7]; less than 2 °C in [8]; less than 2 °C in experiment [9]; less than 2 °C in [10]; 3.5 °C in [11]; less than 2 °C in experiment [12]. Also, the Tm in experiment [13] is less than 2 °C; in experiment [14] it was 3.9 °C.
